According to publication PMC9199349 (ACS chemical biology, 2020):
Entries after “also recorded” stand apart in the source; their conditions may differ. Where two headings read alike, the source gives them in different places.

Assays:
human OGG1 = human OGG1 (Homo sapiens, UniProt O15527); format: biochemical; conditions: for inhibition of excision of 8-OH-Gua by OGG1 / inhibition of excision of FapyAde by OGG1: inhibitor 10 μmol/L, genomic DNA, GC-MS/MS; for inhibition at 10 µM: read-out: inhibition of excision of FapyGua by OGG1
In short: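 Test compound was dissolved in DMSO and added to the reaction mixture of human OGG1 with genomic DNA carrying multiple oxidatively-induced lesions. It was screened at 10 μmol/L, then tested from 0.05 to 10 μmol/L. Excised 8-OH-Gua, FapyGua and FapyAde were quantified by isotope-dilution GC-MS/MS. Controls were no enzyme, no inhibitor, and DMSO alone. Standard deviations were given; significance was set at p < 0.05.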

OGG1 = conditions: read-out: IC50 OGG1, cited from earlier work
HEK293T and HeLa cells = conditions: cited from earlier work
HeLa cells = conditions: LC-MS/MS with isotope-dilution; cited from earlier work
Pseudomonas aeruginosa = conditions: mice infected with Pseudomonas aeruginosa; cited from earlier work
[1] = test system: other BER enzymes / other DNA glycosylases; conditions: cited from earlier work
MTH1 = conditions: read-out: IC50 MTH1; dual inhibitor; cited from earlier work
[2] = highest concentration of 100 μmol/L

Sequence of human OGG1 (O15527 whole entry): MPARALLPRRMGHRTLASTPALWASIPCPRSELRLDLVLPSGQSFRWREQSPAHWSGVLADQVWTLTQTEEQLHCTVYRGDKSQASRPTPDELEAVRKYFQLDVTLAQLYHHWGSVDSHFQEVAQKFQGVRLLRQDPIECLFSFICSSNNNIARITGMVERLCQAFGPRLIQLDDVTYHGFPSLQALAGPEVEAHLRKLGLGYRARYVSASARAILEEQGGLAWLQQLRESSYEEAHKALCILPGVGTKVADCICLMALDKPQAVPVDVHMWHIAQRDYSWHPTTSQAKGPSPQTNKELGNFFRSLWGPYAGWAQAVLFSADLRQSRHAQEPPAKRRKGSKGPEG

Row | Structure (SMILES) | inhibition of excision of 8-OH-Gua by OGG1 (human OGG1) | inhibition of excision of FapyAde by OGG1 (human OGG1) | inhibition at 10 µM (human OGG1) | IC50 (OGG1; fluorogenic assay of 8-OH-Gua excision) | toxicity (HEK293T and HeLa cells; concentrations up to 10 μmol/L) | toxicity (HEK293T and HeLa cells; [2]) | level of 8-OH-Gua in DNA (HeLa cells) | inflammation and mortality / survival (Pseudomonas aeruginosa) | selectivity for OGG1 over other BER enzymes [1] | IC50 (OGG1; dual inhibitor) | IC50 (MTH1)
1 | NC(=O)c1cccc(-c2ccc(S(=O)(=O)Nc3ccc4c(c3)N(C(=O)C3CC3)CCC4)cc2)c1 [SU0268, 4’-(N-(1-(cyclopropanecarbonyl)-1,2,3,4-tetrahydroquinolin-7-yl)sulfamoyl)-[1,1’-biphenyl]-3-carboxamide] | strongly inhibited | quite significant | ~60% | 59 nM | little or no toxicity | moderate toxicity | increase the level of 8-OH-Gua in DNA | reduced both inflammation and proinflammatory cytokines, and improved animal survival; also recorded: efficacy in reducing inflammation and mortality | selective for inhibiting OGG1 over other BER enzymes |  | 
2 | Cc1cnc(N)nc1OCCNC(=O)c1cccc(-c2ccc(S(=O)(=O)Nc3ccc4c(c3)N(C(=O)C3CC3)CCC4)cc2)c1 [SU0383, N-(2-((2-Amino-5-methylpyrimidin-4-yl)oxy)ethyl)-4’-(N-(1-(cyclopropanecarbonyl)-1,2,3,4-tetrahydroquinolin-7-yl)sulfamoyl)-[1,1’-biphenyl]-3-carboxamide] | significant inhibition | quite significant | ~30% |  | little or no toxicity | moderate toxicity |  |  |  | 490 nM | 34 nM
